According to ChEMBL document CHEMBL3352101, “Synthesis and inhibitory activity on hepatitis C virus RNA replication of 4-(1,1,1,3,3,3-hexafluoro-2-hydroxy-2-propyl)aniline analogs” (Bioorg Med Chem Lett, 2014):
pEC50: −log10 of the molar value. The source made the active and inactive calls. The calls are words filed in the database; no cut-off is given here.

Legend:
Hepatitis C virus [1] = test: Inhibition of HCV RNA replication in human Li23 cells (ORL8 system) by renilla luciferase reporter gene based replication assay; format: functional, organism-based, Hepacivirus hominis
[2] = Selectivity index, ratio of CC50 against human Li23 cells to EC50 against HCV RNA replication in human Li23 cells
How it was run: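 SI was calculated as CC50/EC50. CC50 in Li23 cells came from a WST-1 assay. EC50 came from the ORL8 genome-length HCV RNA Renilla luciferase replication assay. All assays were done in triplicate.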

[3] = Cytotoxicity against human Li23 cells by WST assay
Hepatitis C virus [4] = test: Inhibition of HCV RNA replication in human HuH7 cells (OR6 system) by renilla luciferase reporter gene based replication assay; format: functional, organism-based, Hepacivirus hominis; details: Huh-7
How it was run: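 The OR6 system carries genome-length HCV RNA with a Renilla luciferase reporter in HuH-7 hepatoma cells. Replication inhibition was measured and EC50 determined from runs done in triplicate.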

Hepatitis C virus [5] = test: Potentiation of 1 IU/mL IFN-alpha-induced inhibition of HCV RNA replication in human Li23 cells (ORL8 system) by renilla luciferase reporter gene based replication assay; format: functional, organism-based; details: Hepacivirus hominis
How it was run: (§1)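 Genome-length HCV RNA replication was read by Renilla luciferase in ORL8 (Li23) cells. Increasing compound concentrations were combined with IFN-α alone (1 IU/mL) or with IFN-α plus ribavirin (1 IU/mL + 6.3 µM; 4 IU/mL + ribavirin also tested). Assays were done in triplicate.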

Hepatitis C virus [6] = test: Potentiation of 1 IU/mL IFN-alpha and 6.3 uM ribavirin-induced inhibition of HCV RNA replication in human Li23 cells (ORL8 system) by renilla luciferase reporter gene based replication assay; format: functional, organism-based; details: Hepacivirus hominis; how it was run: as §1
Hepatitis C virus [7] = test: Inhibition of HCV RNA replication in human Li23 cells (ORL8 system) at 5 uM in presence of 10 to 200 uM vitamin E by renilla luciferase reporter gene based replication assay; format: functional, organism-based; details: Hepacivirus hominis
How it was run: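 Genome-length HCV RNA replication was measured by Renilla luciferase in ORL8 (Li23) cells. Vitamin E was given at various concentrations, with the test compound absent or present at 5 µM. Assays were done in triplicate.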

Li23 = test: Induction of ROS generation in human Li23 cells (ORL8 system); format: functional, cell-based
How it was run: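 ROS production in the ORL8 genome-length HCV RNA replicon system (Li23 cells) was measured by FACS analysis at a series of compound concentrations.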

Hepatitis C virus [8] = test: Inhibition of HCV RNA replication in human Li23 cells (ORL8 system) in presence of 1 IU/mL IFN-alpha by renilla luciferase reporter gene based replication assay; format: functional, organism-based; details: Hepacivirus hominis
How it was run: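 Li23 human hepatoma cells carrying replicating genome-length HCV RNA with a Renilla luciferase reporter (ORL8). Test compound given at a range of concentrations together with IFN-alpha at 1 IU/mL, with a vehicle control. HCV RNA replication read as luciferase reporter activity. Assays run in triplicate.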

Row | Structure (SMILES) | pEC50 (Hepatitis C virus [1]) | Ratio CC50/EC50 [2] | CC50 [3] | other results
1 | CN(Cc1ccccc1)c1ccc(C(O)(C(F)(F)F)C(F)(F)F)cc1 | 5.52 | 4.3 | 13 µM | 
2 | CN(C(=O)c1ccccc1)c1ccc(C(O)(C(F)(F)F)C(F)(F)F)cc1 | 6.49 | 203 | 65 µM | pEC50 (Hepatitis C virus [4]): < 4.70
3 | Cc1ccccc1C(=O)N(C)c1ccc(C(O)(C(F)(F)F)C(F)(F)F)cc1 | 4.77 | 2.2 | 38 µM | 
4 | CCCN(C(=O)c1ccccc1)c1ccc(C(O)(C(F)(F)F)C(F)(F)F)cc1 | 5.46 | 4.3 | 15 µM | 
5 | CN(c1ccc(C(O)(C(F)(F)F)C(F)(F)F)cc1)S(=O)(=O)c1ccccc1Br | 6.30 | 18 | 9.1 µM | 
6 | CN(C(=O)c1ccccn1)c1ccc(C(O)(C(F)(F)F)C(F)(F)F)cc1 | < 4.00 |  | > 100 µM | 
7 | CCCCC(=O)N(C)c1ccc(C(O)(C(F)(F)F)C(F)(F)F)cc1 | 5.64 | 11 | 26 µM | 
8 | Cc1cccc(C(=O)N(C)c2ccc(C(O)(C(F)(F)F)C(F)(F)F)cc2)c1 | 5.24 | 3.4 | 20 µM | 
9 | COc1cccc(S(=O)(=O)N(C)c2ccc(C(O)(C(F)(F)F)C(F)(F)F)cc2)c1 | 5.68 | 6.2 | 13 µM | 
10 | CN(c1ccc(C(O)(C(F)(F)F)C(F)(F)F)cc1)S(=O)(=O)c1cccc(F)c1 | 6.44 | 53 | 19 µM | 
11 | Cc1cc(C(O)(C(F)(F)F)C(F)(F)F)ccc1N(C)C(=O)c1ccccc1 | 5.77 | 5.3 | 9 µM | 
12 | Cc1cc(N(C)C(=O)c2ccccc2)ccc1C(O)(C(F)(F)F)C(F)(F)F | < 4.00 |  | 87 µM | 
13 | CN(C(=O)c1cccnc1)c1ccc(C(O)(C(F)(F)F)C(F)(F)F)cc1 | 4.35 | 1.4 | 63 µM | 
14 | CCN(C(=O)c1ccccc1)c1ccc(C(O)(C(F)(F)F)C(F)(F)F)cc1 | 6.11 | 24 | 19 µM | 
15 | CN(C(=O)Nc1ccccc1)c1ccc(C(O)(C(F)(F)F)C(F)(F)F)cc1 | 5.24 |  | > 20 µM | 
16 | Cc1ccc(S(=O)(=O)N(C)c2ccc(C(O)(C(F)(F)F)C(F)(F)F)cc2)cc1 | 6.36 | 34 | 15 µM | 
17 | CC(=O)N(C)c1ccc(C(O)(C(F)(F)F)C(F)(F)F)cc1 | 4.85 | 2.9 | 40 µM | 

Row | Structure (SMILES) | pEC50 (Hepatitis C virus [1]) | Ratio CC50/EC50 [2] | CC50 [3] | other results
18 | CN(C(=O)C1CCCCC1)c1ccc(C(O)(C(F)(F)F)C(F)(F)F)cc1 | 6.64 | 87 | 20 µM | 
19 | Cc1ccc(C(=O)N(C)c2ccc(C(O)(C(F)(F)F)C(F)(F)F)cc2)cc1 | 5.00 | 2.6 | 26 µM | 
20 | O=C(c1ccccc1)N(Cc1ccccc1)c1ccc(C(O)(C(F)(F)F)C(F)(F)F)cc1 | 5.54 | 2.6 | 7.5 µM | 
21 | COc1ccc(S(=O)(=O)N(C)c2ccc(C(O)(C(F)(F)F)C(F)(F)F)cc2)cc1 | 5.85 | 5.6 | 7.9 µM | 
22 | CCCC(=O)N(C)c1ccc(C(O)(C(F)(F)F)C(F)(F)F)cc1 | 5.42 |  | > 100 µM | 
23 | CN(c1ccc(C(O)(C(F)(F)F)C(F)(F)F)cc1)S(=O)(=O)c1ccccc1 | 6.72 | 84 | 16 µM | Activity (Hepatitis C virus [5]): Dose-dependent effect; Activity (Hepatitis C virus [6]): Dose-dependent effect; inhibition (Hepatitis C virus [7]): inactive; Activity (Li23): Dose-dependent effect; IC60 (Hepatitis C virus [1]): 5 µM
24 | CN(C(=O)Cc1ccccc1)c1ccc(C(O)(C(F)(F)F)C(F)(F)F)cc1 | < 4.00 |  | 27 µM | 
25 | CN(C(=O)c1cccs1)c1ccc(C(O)(C(F)(F)F)C(F)(F)F)cc1 | 5.59 | 13 | 33 µM | 
26 | CN(C(=O)C12CC3CC(CC(C3)C1)C2)c1ccc(C(O)(C(F)(F)F)C(F)(F)F)cc1 | 6.00 | 17 | 17 µM | 
27 | CN(c1ccc(C(O)(C(F)(F)F)C(F)(F)F)cc1)S(=O)(=O)c1ccccc1Cl | 6.77 | 88 | 15 µM | 
28 | CN(C(=O)c1ccccc1)c1ccccc1C(O)(C(F)(F)F)C(F)(F)F | < 4.70 |  | > 20 µM | 
29 | Cc1ccccc1S(=O)(=O)N(C)c1ccc(C(O)(C(F)(F)F)C(F)(F)F)cc1 | 6.44 | 33 | 12 µM | 
30 | O=C(Nc1ccc(C(O)(C(F)(F)F)C(F)(F)F)cc1)c1ccccc1 | 5.39 | 2.9 | 12 µM | 
31 | NC(=O)c1ncn([C@@H]2O[C@H](CO)[C@@H](O)[C@H]2O)n1 [RIBAVIRIN] | 5.06 |  |  | inhibition (Hepatitis C virus [8]): Active
32 | CN(C(=O)c1ccccc1)c1ccc(C(OCCO)(C(F)(F)F)C(F)(F)F)cc1 | 4.96 |  | > 20 µM | 
33 | CN(C(=O)c1ccsc1)c1ccc(C(O)(C(F)(F)F)C(F)(F)F)cc1 | 4.77 | 2.6 | 44 µM | 
34 | Cc1cccc(S(=O)(=O)N(C)c2ccc(C(O)(C(F)(F)F)C(F)(F)F)cc2)c1 | 6.46 | 31 | 11 µM | 
